Assay results from PubChem BioAssay AID2247 (Johns Hopkins Ion Channel Center, 2010).
Among all 300,000 compounds or so, about 1,200 (0.4%) were called active. This is one part of a sample in which actives are shown more often than they occur.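 Rule for the calls: active = B-score over 3 SD under the library average, no early fluorescence shift, positive overall ratio signal; inactive = the rest.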

Biological target: Short transient receptor potential channel 4 (Mus musculus) (UniProt Q9QUQ5)
Assay: inhibitors of mouse TRPC4 channel, primary screen, Fluo4 calcium, HEK293 TRPC4beta/mu-opioid cells (AID 2247)
Conditions: DAMGO-evoked Fluo4 calcium flux, at 10 µM; stronger effect = lower value
How it was run: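 test system = HEK293 cells with stable TRPC4beta plus mu-opioid receptor expression | detection = Fluo4 Ca2+ flux fluorescence | read-out = integrated fluorescence ratio relative to baseline, converted to per-well B score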

Chain of Short transient receptor potential channel 4 (Mus musculus) (Q9QUQ5 whole entry, looked up): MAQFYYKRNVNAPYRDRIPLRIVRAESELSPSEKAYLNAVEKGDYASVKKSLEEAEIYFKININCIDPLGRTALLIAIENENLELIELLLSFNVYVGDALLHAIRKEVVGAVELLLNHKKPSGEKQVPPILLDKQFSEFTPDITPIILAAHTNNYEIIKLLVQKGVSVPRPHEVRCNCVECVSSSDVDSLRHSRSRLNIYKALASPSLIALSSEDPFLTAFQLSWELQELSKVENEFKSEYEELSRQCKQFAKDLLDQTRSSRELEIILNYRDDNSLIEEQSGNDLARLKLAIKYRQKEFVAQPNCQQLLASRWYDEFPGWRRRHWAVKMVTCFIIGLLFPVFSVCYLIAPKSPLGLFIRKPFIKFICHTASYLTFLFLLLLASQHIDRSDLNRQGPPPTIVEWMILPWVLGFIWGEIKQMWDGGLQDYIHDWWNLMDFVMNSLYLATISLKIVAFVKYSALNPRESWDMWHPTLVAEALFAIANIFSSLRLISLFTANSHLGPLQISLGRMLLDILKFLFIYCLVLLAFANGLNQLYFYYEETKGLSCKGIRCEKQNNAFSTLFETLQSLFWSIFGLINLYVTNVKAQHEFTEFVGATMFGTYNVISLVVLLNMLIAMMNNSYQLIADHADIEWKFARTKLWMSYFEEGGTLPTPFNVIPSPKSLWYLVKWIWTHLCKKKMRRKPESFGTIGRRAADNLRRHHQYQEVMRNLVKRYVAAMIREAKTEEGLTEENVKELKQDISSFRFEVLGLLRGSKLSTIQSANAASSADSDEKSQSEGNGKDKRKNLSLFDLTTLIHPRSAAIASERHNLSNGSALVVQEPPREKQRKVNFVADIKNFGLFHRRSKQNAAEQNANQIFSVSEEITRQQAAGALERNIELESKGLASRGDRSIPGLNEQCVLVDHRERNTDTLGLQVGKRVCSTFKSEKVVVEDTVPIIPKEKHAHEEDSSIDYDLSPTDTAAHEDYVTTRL

B-score, inactive:
Cc1sc(NC(=O)C2C3CCC(O3)C2C(=O)O)c(C(=O)OC(C)C)c1-c1ccc(Cl)cc1 (configuration not stated)
O=C(NNC(=S)NCc1ccccc1)c1ccc(OC(F)F)cc1
CCCCCCCCCOC1OC(CO)C(O)C(O)C1NC(C)=O (configuration not stated)
O=C(NC1CC1)C1CCCN(C(=O)NC2CCCCC2)C1 (configuration not stated)
Cc1cc(C(C)(C)C)n2nc(C)c(-c3ccccc3)c2n1
Cc1ccc(S(=O)(=O)CC(=O)Nc2sc(C)c(C)c2C(N)=O)cc1
COc1ccc(CCN(C)C(=O)C2CCCN(Cc3ccc(OC)c(OC)c3)C2)cc1OC (configuration not stated)
N#Cc1cccc(Nc2c3c(nc4ccccc24)CCCC3)c1
COn1c(-c2ccc(Cl)cc2Cl)nc2ncccc21
COc1ccc(-n2cc(CN(C)Cc3n[nH]c(=O)[nH]3)c(-c3cccc(F)c3)n2)cc1
COc1cc(CN2CCC(C(N)=O)CC2)ccc1OCc1ccccc1
N#Cc1c(-c2ccccc2)nc(SCc2cccc(C(F)(F)F)c2)[nH]c1=O
COc1ccc(-n2ncc3c(SCC(=O)NNC(C)=O)ncnc32)cc1
CC(C)c1ccc(S(=O)(=O)N2CCN(C(=O)CN3C(=O)NC(C)(c4ccccc4)C3=O)CC2)cc1 (configuration not stated)
CC(C)n1c(COc2ccccc2)nc2ccccc21
CC(C)(C)NCc1cc(Br)ccc1OC1CCCC1
Cc1onc(-c2c(Cl)cccc2Cl)c1C(=O)c1c[nH]c(C(=O)NC2CC2)c1
Cc1cc(C)n2nc(C(=O)OCC(=O)N(CCC#N)c3ccc(F)cc3)nc2n1
O=S(=O)(/C=C/c1ccccc1)N1CCNCC1
Cc1ccnc(N2CCN(C(=O)CSc3nc4ccccc4nc3N3CCCCC3)CC2)c1
O/N=C(\C[n+]1ccccc1)c1ccc(Br)cc1
COc1ccc(/C(C)=N/N2CCOCC2)c(O)c1
CN(C)CCN(C(=O)CN1C(=O)c2ccccc2C1=O)c1nc2cc3c(cc2s1)OCCO3
CC(=O)NC1CC2CCCC(C1)N2CC(=O)Nc1ccccc1 (configuration not stated)
N#CCCCn1c(O)c(N=NC(=O)C(O)c2ccccc2)c2ccccc21 (configuration not stated)
Cc1ccc(Cn2nnc3c(=O)[nH]c(C4CCN(S(=O)(=O)/C=C/c5ccccc5)CC4)nc32)cc1
COc1cc2ccccc2cc1C(=O)N1CCOCC1
NC(=O)c1c(NC(=O)CSc2nc(N)cc(=O)[nH]2)sc2c1CCCC2
O=C(Nc1nnc(C2=COCCO2)o1)c1ccc([N+](=O)[O-])s1
Nc1ccc(Cl)c(S(=O)(=O)Nc2ccccc2Cl)c1
CC1CCN(CCCn2c(SCC(=O)NC3CCCC3)nc3ccccc3c2=O)CC1
CC1CN(CCCOc2ccccc2-c2ccccc2)CC(C)O1 (configuration not stated)
CC1CCCCC1NC(=O)/C(C#N)=C/C=C/c1ccccc1[N+](=O)[O-] (configuration not stated)
COc1ccnc2c1c(=O)n(Cc1cccc(F)c1)c(=O)n2C
CC1CC(C)CN(CCCNC(=O)c2csc3c2CCCCC3)C1 (configuration not stated)
CSc1ccc(/C=N/NC(=O)c2cccc(Cl)c2)cc1
COCCn1c(SC(C)C(=O)NC2CC2)nnc1-c1cccc(C)c1 (configuration not stated)
COc1ccc(N2C(=O)C3C(C2=O)C(C(=O)c2ccccc2)N2CCCC32)cc1 (configuration not stated)
CC1(C)OC(=O)C(=CSc2ccc(C(C)(C)C)cc2)C(=O)O1
N#Cc1c(-c2ccccc2)nc(SCc2ccc([N+](=O)[O-])cc2)[nH]c1=O
COc1ccccc1CC(=O)Nc1ccc(F)cc1F
CCOC(=O)c1cc(C)nc(S(C)(=O)=O)c1C#N
Cn1c(SCC(=O)N2CCCc3ccccc32)nc2ccccc2c1=O
COc1ccc2[nH]c(=O)c(CN(Cc3cccnc3)S(=O)(=O)c3ccccc3F)cc2c1
CN1OC(COC(=O)c2ccc(Cl)cc2)CC1c1ccccc1 (configuration not stated)
Cc1ccc(CNC(=O)C(=O)c2cn(CC(=O)N3CCCC3)c3ccccc23)cc1
Cc1ccc(CN2CCC(n3nccc3NC(=O)CCCc3ccccc3)CC2)o1
COc1ccc(-c2cc(C(=O)N(C)Cc3ccccc3)c3ccccc3n2)cc1
O=C(COc1ccccc1Cl)Nc1ccccc1C(=O)NC1CC1
CCc1ccc(NC(=O)CN2CCC(C(=O)c3ccc(OC)cc3)CC2)cc1
Cc1ccccc1N(C(=O)Cc1cccs1)C(C(=O)NC1CCCCC1)c1cn(C)nc1C (configuration not stated)
CCCC(=O)C1CCN(Cc2ccccc2)CC1
CCOC(=O)C1CCN(Cc2ccc(-c3ccccc3)cc2)CC1
CCn1cc(CN2CCC(n3nccc3NC(=O)CCCc3ccccc3)CC2)c(C)n1
O=C(O)C(F)(F)C(NCc1ccccc1)c1ccccc1 (configuration not stated)
O=[N+]([O-])c1ccccc1S(=O)(=O)Nc1cccc2cccnc12
O=C(c1cc2cc(F)ccc2[nH]1)N1CCN(c2ccc(F)cc2)CC1
N#Cc1c(NC(=O)C2CCCO2)sc2c1CCCCC2 (configuration not stated)
COc1cc(CNC2CCCCC2)c(Br)cc1OC1CCCC1
c1ccc(COc2ccccc2CNCc2cccnc2)cc1
Cc1cccc2cc(CN(Cc3ccc4c(c3)OCO4)Cc3nnnn3C3CCCC3)c(=O)[nH]c12
Cc1ccccc1OCC(=O)NNC(=O)c1ccc(-n2cncn2)c([N+](=O)[O-])c1
CC(C)c1ccc(S(=O)(=O)N2CCC3(CC2)OCCO3)cc1
Cc1ccc(Nc2ccc(C(N)=O)cc2[N+](=O)[O-])cc1
O=C(OCC(=O)N1CCCC1=O)c1cc(S(=O)(=O)N2CCOCC2)ccc1Cl
Cn1ncc(Br)c1C(=O)NC1CCCC1
Cc1cccc(-c2ncc(CN3CCC(CO)(CCCc4ccccc4)CC3)cn2)c1
Fc1ccccc1COc1cccc2cccnc12
O=C(Nc1cccc(S(=O)(=O)NC2=NCCC2)c1)C1CCCCC1
Nc1ccc(OCC(O)C[n+]2ccc(CCS(=O)(=O)[O-])cc2)cc1 (configuration not stated)
CCN1CCN(CC(=O)Nc2sc3c(c2C#N)CCC3)CC1
CC(C)c1nc(N2CCOCC2)c(C#N)c2c1COC(C)(C)C2
COc1ccc(-n2cc(CNC3CCOCC3)c(-c3cccc(F)c3)n2)cc1
CN1CCNC(=O)C1CC(=O)N1CC=C(c2ccc(F)cc2)CC1 (configuration not stated)
Cc1nc2ccccc2n1C(=O)N1CCOCC1
Oc1ccc(-c2nnc(Nc3ccccc3)c3ccccc23)cc1
COc1ccc(N(CC(=O)Nc2cc(OC)cc(OC)c2)S(=O)(=O)c2c(C)n[nH]c2C)cc1
COc1ccc(CCN2C(=O)C(C)=C(C)C2=O)cc1OC
O=C(CN(Cc1ccc(Br)cc1)S(=O)(=O)c1ccccc1)NCc1ccncc1
O=C(/C=C/NNC(=O)c1cccc(Br)c1)c1ccccc1
Cc1cccc(Cn2c(SCCO)nc3c2c(=O)n(C)c(=O)n3C)c1
CCN(CC)S(=O)(=O)c1ccc(Cl)c(C(=O)NCCN2CCOCC2)c1
Cc1ccc(S(=O)(=O)N(CC(O)CN2CCCCC2)c2cccc([N+](=O)[O-])c2)cc1 (configuration not stated)
Cc1ccc(NS(=O)(=O)c2ccc(C)c(NC(=O)COc3ccc4ccccc4c3)c2)c(C)c1
COC(=O)c1sccc1NC(=O)CCC1CCCC1

B-score, active:
Cc1nn(-c2ccccc2)c2[nH]c(C(F)(F)F)cc(=O)c12 -7
CC(C)(C)c1cc2cccnc2n1Cc1ccccc1 -7
O=[N+]([O-])c1cccc(Nc2c3ccccc3nc3ccccc23)c1 -7
COc1ccc(-n2ncc3c(N4CCc5ccccc54)ncnc32)cc1 -7
O=C(CSc1nc2ccccc2c(=O)n1CCCO)N1CCc2ccccc21 -7
COc1cc(CNC2CCCC2)c(Br)cc1OCc1ccccc1 -6
COc1cc(NS(=O)(=O)c2ccc3ccccc3c2)c2ncccc2c1 -6
Clc1ccc(COn2c(-c3ccc(Cl)cc3Cl)nc3ncccc32)cc1 -9
Cc1onc(-c2c(F)cccc2Cl)c1C(=O)N(C)CC(=O)Nc1cccc(F)c1 -7
Cc1c(CN2CCC(n3nccc3NC(=O)CCc3ccccc3)CC2)cnn1C -7
COc1ccc(CN2CCCC(C(=O)c3ccc(Cl)cc3)C2)cc1Cn1cncn1 (configuration not stated) -7
CC1CCCN(CCOCCOc2ccccc2-c2ccccc2)C1 (configuration not stated) -7
CN(C)c1cc(N)c2ccccc2n1 (tested in a mixture with another compound) -5
FC(F)Oc1ccccc1NC(=S)Nc1cccc(Cl)c1Cl -7
CCC(O)C1CCN(Cc2cn(-c3ccc(OC)cc3)nc2-c2cccc(F)c2)CC1 (configuration not stated) -8
COc1ccc(CN2CCCC(CNC(=O)c3ccc(F)cc3)C2)cc1OC (configuration not stated) -6
CCCCN(Cc1ccccc1)C(=O)C1CCN(Cc2sccc2C)CC1 -6
CN(C)CCN(C(=O)C1CCCCC1)c1nc2cc3c(cc2s1)OCO3 -6
CCc1ccc(C(CNc2nc(C(F)(F)F)nc3ccccc23)N(C)C)cc1 (configuration not stated) -7
COc1cc(C(F)(F)F)nc2c(Br)c(C(C)(C)C)nn12 -6
COc1cccc2cc(C(N)=O)/c(=N\NC(=O)c3ccccc3)oc12 -6
CCOC(=O)c1cc(C#N)c(N2CCCCC2)nc1-c1ccccc1 -8
